Structures are written as SMILES. ≈ marks a conversion by molar mass, not a printed value.

Common to all, as to type: cell-based
For experiment [1], the system named is Staphylococcus aureus (ATCC 29213). The experiment can be described thus: Paper disk diffusion MIC. The conditions noted are these: ATCC29213, 24 h, read-out: Minimal Inhibitory Concentration (MIC). The procedure, abridged: (§1)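 Paper disk diffusion MIC. Paper disks (12.7 mm) were loaded with test compound at different concentrations, dried and placed on nutrient agar inoculated with the test organism. Growth inhibition was examined after 24 hrs at 37°C. Each test was done three times, and values are the mean ± standard error.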

Experiment [2] concerns MRSA. Briefly: Paper disk diffusion MIC. The conditions noted are these: Staphylococcus aureus, 24 h, read-out: Minimal Inhibitory Concentration (MIC). Summed up: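 Bacteria were grown on nutrient agar. Dried 12.7 mm paper disks loaded with a range of test compound concentrations were placed on inoculated agar plates. Growth inhibition was scored after 24 h at 37°C, and each test was replicated three times.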

The test system of experiment [3] is Staphylococcus aureus (ATCC 29213). Briefly: Agar plate diffusion, inhibition zone. The note with it: ATCC29213, 24 h, read-out: Mean Diameter of Inhibition Zone (IZ).
For experiment [4], the system named is MRSA. Briefly: Agar plate diffusion, inhibition zone. The note with it: Staphylococcus aureus, 24 h, read-out: Mean Diameter of Inhibition Zone (IZ).
For experiment [5], the system named is Bacillus subtilis (ATCC 6633). The experiment can be described thus: Agar plate diffusion, inhibition zone. The note with it: ATCC6633, 24 h, read-out: Mean Diameter of Inhibition Zone (IZ).
Experiment [6] concerns Pseudomonas aeruginosa (ATCC 27853). Briefly: Agar plate diffusion, inhibition zone. The conditions noted are these: ATCC27853, 24 h, read-out: Mean Diameter of Inhibition Zone (IZ).
Experiment [7] deals with Bacillus subtilis (ATCC 6633). The experiment can be described thus: Paper disk diffusion MIC. The note with it: ATCC6633, 24 h, read-out: Minimal Inhibitory Concentration (MIC). The procedure, abridged:
as §1

The subject of experiment [8] is Escherichia coli (ATCC 25922). The experiment can be described thus: Paper disk diffusion MIC. The conditions noted are these: ATCC25922, 24 h, read-out: Minimal Inhibitory Concentration (MIC). The procedure, abridged: as §1
In experiment [9] the test system is Pseudomonas aeruginosa (ATCC 27853). The experiment can be described thus: Paper disk diffusion MIC. The note with it: ATCC27853, 24 h, read-out: Minimal Inhibitory Concentration (MIC). The procedure, abridged:
as §1

For experiment [10], the system named is Escherichia coli (ATCC 25922). Briefly: Agar plate diffusion, inhibition zone. The conditions noted are these: ATCC25922, 24 h, read-out: Mean Diameter of Inhibition Zone (IZ).

As to `O=C(O)c1cn(C2CC2)c2cc(N3CCNCC3)c(F)cc2c1=O` [Ciprofloxacin, reference compound], the MIC worked out at 0.78 µg/mL (≈ 2.35 µM) in experiment [1]; 1.25 µg/mL (≈ 3.77 µM) in the experiment on MRSA [2]; 0.8 µg/mL (≈ 2.41 µM) in [7]; 1.57 µg/mL (≈ 4.74 µM) in experiment [8]; 3.13 µg/mL (≈ 9.45 µM) in [9]. Moreover, the zone of inhibition at 500 µg/mL stood at 27 ± 0.23 mm in experiment [3]; 22 ± 0.5 mm in the experiment on MRSA [4]; 29 ± 0.15 mm in experiment [5]; 24 ± 0.47 mm in experiment [6]; 27 ± 0.98 mm in experiment [10].
For `NS(=O)(=O)c1ccc(-n2c(SCC(=O)Nc3ccccc3)nc3ccccc3c2=O)cc1` [Compound 5, 2-((4-Oxo-3-(4-sulfamoylphenyl)-3,4-dihydroquinazolin-2-yl)thio)-N-phenylacetamide], the MIC in [1] stood at 1.56 µg/mL (≈ 3.34 µM); with MRSA [2], 10 µg/mL (≈ 21.4 µM); in experiment [7], 2.5 µg/mL (≈ 5.36 µM); in experiment [8], 10 µg/mL (≈ 21.4 µM); in experiment [9] it was 20 µg/mL (≈ 42.9 µM). For the same molecule, the zone of inhibition at 500 µg/mL turned out to be 22 ± 0.31 mm in [3]; 20 ± 0.18 mm in the experiment on MRSA [4]; 25 ± 0.07 mm in [5]; 15 ± 0.21 mm in experiment [6]; 14 ± 0.23 mm in experiment [10].
Take `Cc1ccccc1NC(=O)CSc1nc2ccccc2c(=O)n1-c1ccc(S(N)(=O)=O)cc1` [Compound 6, 2-((4-Oxo-3-(4-sulfamoylphenyl)-3,4-dihydroquinazolin-2-yl)thio)-N-2-tolylacetamide]: the MIC in experiment [1] was 31.2 µg/mL (≈ 65 µM); in experiment [7] it was 15.6 µg/mL (≈ 32.5 µM); in experiment [8], 5 µg/mL (≈ 10.4 µM); in experiment [9] it was 7.5 µg/mL (≈ 15.6 µM). Moreover, the zone of inhibition at 500 µg/mL in experiment [3] is 14 ± 0.03 mm; in [5] it was 16 ± 0.1 mm; in experiment [6], 17 ± 0.13 mm; in experiment [10], 15 ± 0.31 mm.
With `Cc1cccc(NC(=O)CSc2nc3ccccc3c(=O)n2-c2ccc(S(N)(=O)=O)cc2)c1` [Compound 7, 2-((4-Oxo-3-(4-sulfamoylphenyl)-3,4-dihydroquinazolin-2-yl)thio)-N-3-tolylacetamide], the MIC in [1] came out at 2.5 µg/mL (≈ 5.2 µM); in the experiment with MRSA [2], 7.81 µg/mL (≈ 16.3 µM); in [7], 1.25 µg/mL (≈ 2.6 µM); in experiment [8], 20 µg/mL (≈ 41.6 µM); in experiment [9], 15.6 µg/mL (≈ 32.5 µM). Besides, the zone of inhibition at 500 µg/mL in [3] stood at 15 ± 0.07 mm; in the experiment on MRSA [4], 10 ± 0.02 mm; in experiment [5], 20 ± 0.21 mm; in experiment [6] it was 14 ± 0.03 mm; in [10], 12 ± 0.15 mm.
With `Cc1ccc(NC(=O)CSc2nc3ccccc3c(=O)n2-c2ccc(S(N)(=O)=O)cc2)cc1` [Compound 8, 2-((4-Oxo-3-(4-sulfamoylphenyl)-3,4-dihydroquinazolin-2-yl)thio)-N-4-tolylacetamide], the MIC worked out at 12.5 µg/mL (≈ 26 µM) in experiment [1], 20 µg/mL (≈ 41.6 µM) with MRSA [2] and 6.31 µg/mL (≈ 13.1 µM) in experiment [7]. For the same molecule, the results for the zone of inhibition at 500 µg/mL (in experiment [3]; with MRSA [4]; in experiment [5]) were 23 ± 0.09 mm, 19 ± 0.01 mm and 26 ± 0.16 mm, respectively.
`CN(C)[C@@H]1C(O)=C(C(N)=O)C(=O)[C@@]2(O)C(O)=C3C(=O)c4c(O)cccc4[C@@](C)(O)[C@H]3C[C@@H]12` [Tetracycline, reference compound]: the MIC amounted to 62.5 µg/mL (≈ 141 µM) in experiment [1], 31.2 µg/mL (≈ 70.3 µM) in experiment [7], 15.6 µg/mL (≈ 35.2 µM) in experiment [8] and 62.5 µg/mL (≈ 141 µM) in [9]. For the same molecule, the zone of inhibition at 500 µg/mL in [3] is 25 ± 0.04 mm; in [5], 25 ± 0.01 mm; in [6], 20 ± 0.1 mm; in [10], 23 ± 0.31 mm.
As for `CN[C@H](CC(C)C)C(=O)N[C@H]1C(=O)N[C@@H](CC(N)=O)C(=O)N[C@H]2C(=O)N[C@H]3C(=O)N[C@H](C(=O)N[C@H](C(=O)O)c4cc(O)cc(O)c4-c4cc3ccc4O)[C@H](O)c3ccc(c(Cl)c3)Oc3cc2cc(c3O[C@@H]2O[C@H](CO)[C@@H](O)[C@H](O)[C@H]2O[C@H]2C[C@](C)(N)[C@H](O)[C@H](C)O2)Oc2ccc(cc2Cl)[C@H]1O` [Vancomycin, reference compound], the MIC in experiment [1] worked out at 1.57 µg/mL (≈ 1.08 µM); with MRSA [2], 3.9 µg/mL (≈ 2.69 µM); in experiment [7], 1.95 µg/mL (≈ 1.35 µM); in [8] it was 1.38 µg/mL (≈ 0.952 µM); in [9], 2.5 µg/mL (≈ 1.73 µM). The zone of inhibition at 500 µg/mL in [3] was determined as 17 ± 0.11 mm; with MRSA [4], 14 ± 0.65 mm; in experiment [5] it was 21 ± 0.4 mm; in experiment [6] it was 22 ± 0.85 mm; in experiment [10], 24 ± 0.2 mm.

The values above are taken from article PMC7211327 (International Journal of Nanomedicine, 2020).
